The values below come from ChEMBL document CHEMBL5500359, “Identification of a new bisindolinone arresting IGROV1 cells proliferation” (Eur J Med Chem, 2024).

Assay [1] in a line: Cytotoxicity against human Leukemia cancer cells incubated for 48 hrs by SRB assay. The format is functional. To be noted: Leukemia cell, read-out: LC50 (the source's name). In a few lines:
(§1)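 NCI DTP five-concentration screen. Cells were seeded at 5 × 10³–4 × 10⁴ cells/well, depending on the line. Compounds were diluted in fresh medium and added at scalar concentrations over 0–1000 µM or 0–100 µM. After 48 h the cells were fixed in situ, stained with sulforhodamine B, and optical density was read. GI50, TGI and LC50 were derived by NCI procedures, and the panel mean is the mean graph midpoint.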
A general note: In SRB staining, fixed cells bind dye roughly in proportion to their protein.

In another assay the test system is CNS carcinoma cell. Description: Cytostatic activity against human CNS carcinoma cells incubated for 48 hrs by SRB assay. The format is functional. The essentials: (§2)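 NCI-60 five-concentration screen: lines seeded 5×10^3–4×10^4 cells/well depending on line; compound diluted in fresh medium at scalar concentrations 0–100 or 0–1000 μM; 48 h exposure, in situ fixation, sulforhodamine B protein staining, optical density read; GI50, TGI and LC50 per NCI procedures; panel mean = mean graph midpoint.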

For assay [2], the system named is IGROV-1. Description: Effect on directionality of human IGROV-1 cells at 5 uM incubated for 24 hrs. The assay is classed as functional, cell-based. In a few lines:
(§3)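 Livecyte quantitative phase imaging, label-free single-cell tracking; IGROV1 seeded 4×10^3/well, treated after 24 h with 5 μM in six replicates; frames every 60 min for 2 days, 10× objective, 37 °C, 5% CO2. Each cell tracked for displacement, instantaneous velocity and directionality.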

The test system of assay [3] is IGROV-1. The experiment in a line: Downregulation of RAD51 mRNA level in human IGROV-1 cells at 5 uM pretreated for 24 hrs followed by UV exposure for 6 hrs by qRT-PCR analysis. The format is functional, cell-based. The conditions noted are these: time 30.0 hrs. In a few lines:
(§4)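 IGROV1 pretreated 24 h with 5 μM then UV-irradiated (7.5 W lamp, 3 min); CCND1 and RAD51 mRNA by qRT-PCR after column RNA extraction and reverse transcription, fold change versus vehicle; at least triplicate, Student's t-test.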
On the technique in general: Quantitative PCR measures a nucleic acid by following its amplification.

Assay [4] concerns IGROV-1. Description: Antiproliferative activity against human IGROV-1 cells at 5 uM incubated upto 48 hrs by quantitative phase imaging microscopy. The assay is classed as functional, cell-based. In a few lines: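 Quantitative phase imaging on IGROV1 seeded 4×10^3/well, 24 h later given 5 μM (six replicates; DMSO ≤0.1% final). Images hourly for 2 days at 37 °C, 5% CO2. Cell count and confluence normalized to experiment start; doubling time derived from growth.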

Assay [5] deals with IGROV-1. The experiment in a line: Induction of cell cycle arrest in human IGROV-1 cells assessed as increase in cell accumulation at G0/G1 phase at 5 uM incubated for 24 hrs by PI staining based flow cytometry relative to control. The format is functional. In a few lines:
(§5)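 IGROV1 plated 2×10^4 cells/cm², after 24 h given 5 μM for 24 h; cells detached, PBS-washed, stained 30 min at room temperature in dark with 50 μg/mL propidium iodide, 10 μg/mL RNase, 0.01% Igepal, 0.1% sodium citrate; DNA content by flow cytometry, phase percentages versus untreated.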

For another assay, the system named is Colon carcinoma cell. The experiment in a line: Cytotoxicity against human Colon carcinoma cells incubated for 48 hrs by SRB assay. The format is functional. The essentials: as §2
In assay [6] the test system is IGROV-1. Description: Downregulation of CCND1 mRNA level in human IGROV-1 cells at 5 uM pretreated for 24 hrs followed by UV exposure for 6 hrs by qRT-PCR analysis. The format is functional, cell-based. The conditions noted are these: time 30.0 hrs. In a few lines:
as §4

Assay [7] concerns Melanoma cell line. Description: Cell growth inhibition of human Melanoma cells incubated for 48 hrs by SRB assay. The format is functional. The essentials:
as §2

The nature of assay [8]: Cell growth inhibition of human Leukemia cancer cells incubated for 48 hrs by SRB assay. The assay is classed as functional. The essentials:
as §2

Assay [9] is described as follows: Upregulation of histone H2/H3 acetylation in human IGROV-1 cells incubated for 6 hrs by Western blot analysis relative to control. The format is functional. In a few lines: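 IGROV1 seeded 1.5×10^4 cells/cm², after 48 h exposed 6 h to 5 μM final; histones acid-extracted (0.4 N H2SO4) from nuclei isolated with 10 mM butyrate washes, acetone-precipitated, 15% SDS-PAGE, blotted with anti-acetyl-lysine; densitometry normalized to histone H1, percent of vehicle, mean ± SD of three experiments.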

The test system of the next assay is NSCLC. Description: Cell growth inhibition of human NSCLC cells incubated for 48 hrs by SRB assay. The format is functional. In a few lines:
as §2

Assay [10] concerns IGROV-1. Description: Cytotoxicity against human IGROV-1 cells assessed as reduction in cell viability incubated for 24 hrs by MTT assay. The format is functional, cell-based. To be noted: IGROV-1, 24 h. In a few lines: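 IGROV1 and HDFa in RPMI 1640 + 10% FCS, 2 mM glutamine, 37 °C, 5% CO2; seeded 1.5×10^4/well, after 24 h exposed 24 h to 0.010–500 μM (DMSO ≤0.1%). MTT 0.2 mg/mL in PBS 2 h at 37 °C, absorbance 570 nm; IC50 from dose-response, three independent experiments each in triplicate; SI = HDFa IC50/IGROV1 IC50.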
A general note: Tetrazolium dyes change colour on reduction, which living cells bring about.

Assay [11] has as its system IGROV-1. Description: Induction of cell cycle arrest in human IGROV-1 cells assessed as decrease in cell accumulation at G2/M phase at 5 uM incubated for 24 hrs by PI staining based flow cytometry relative to control. The assay is classed as functional. On the set-up: scale not given: the % may be the effect or the level left. In a few lines:
as §5

For a further assay, the system named is Ovarian cancer cell line. Description: Cytostatic activity against human Ovarian cancer cells incubated for 48 hrs by SRB assay. The assay is classed as functional. The essentials: as §2
Assay [12] concerns Panel NCI-60 (60 carcinoma cell lines). Description: Cell growth inhibition of human Panel NCI-60 (60 carcinoma cell lines) incubated for 48 hrs by SRB assay. The assay is classed as functional. The essentials:
as §2

Assay [13] concerns Melanoma cell line. The experiment in a line: […] against human Melanoma cells incubated for 48 hrs by SRB assay. The assay is classed as functional. The conditions noted are these: read-out: LC50 (the source's name). The essentials:
as §1

The next assay deals with Breast cancer cell line. The experiment in a line: Cell growth inhibition of human Breast cancer cells incubated for 48 hrs by SRB assay. The assay is classed as functional. The conditions noted are these: read-out: LC50 (the source's name). In a few lines: as §1
Assay [14] deals with IGROV-1. The experiment in a line: Downregulation of ITAG5 level in human IGROV-1 cells at 5 uM incubated for 6 hrs by Western blot analysis. The assay is classed as functional, cell-based. The essentials:
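IGROV1 exposed to 5 μM; RIPA lysates at 4 °C, protein quantified, SDS-PAGE (12.5% or 7.5%), nitrocellulose blot probed overnight at 4 °C for cyclin D1 or α5 integrin subunit; densitometry normalized to α-tubulin, percent of vehicle, mean ± SD of three experiments.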

For assay [15], the system named is IGROV-1. The experiment in a line: Downregulation of CCND1 mRNA level in human IGROV-1 cells at 5 uM incubated for 6 hrs by RT-PCR analysis. The assay is classed as functional, cell-based. The essentials:
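IGROV1 given 5 μM versus vehicle; RNA extracted by spin column, reverse transcribed, CCND1, CDKN1A and ITAG5 transcripts quantified by qRT-PCR as fold change versus vehicle; at least triplicate, Student's t-test, p<0.05.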

For assay [16], the system named is IGROV-1. Description: Downregulation of RAD51 level in human IGROV-1 cells at 5 uM pretreated for 24 hrs followed by UV exposure for 6 hrs by Western blot analysis. The format is functional, cell-based. The conditions noted are these: time 30.0 hrs. In a few lines:
(§6)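 IGROV1 pretreated 24 h with 5 μM, then UV-irradiated with a 7.5 W lamp for 3 min; UV alone as positive control. Cyclin D1 and RAD51 by RIPA-lysate Western blot normalized to α-tubulin; γH2AX by acid-extracted histone blot normalized to H1; percent of vehicle, mean ± SD, three experiments.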

The test system of assay [17] is IGROV-1. The experiment in a line: Anti-motility activity in human IGROV-1 cells assessed as decrease in cell displacement at 5 uM incubated for 24 hrs. The format is functional, cell-based. In a few lines:
as §3

Assay [18] relates to IGROV-1. Description: Downregulation of CCND1 level in human IGROV-1 cells at 5 uM pretreated for 24 hrs followed by UV exposure for 6 hrs by Western blot analysis. The assay is classed as functional, cell-based. To be noted: time 30.0 hrs. In a few lines: as §6
Assay [19] concerns IGROV-1. Description: Anti-motility activity in human IGROV-1 cells assessed as decrease in cell velocity at 5 uM incubated for 24 hrs. The format is functional, cell-based. The essentials:
as §3

The structures appear in SMILES notation. Active and inactive are the calls of the source. The calls are words filed in the database; no cut-off is given here.

One may read the GI50 as the concentration that inhibits growth by half. Usually IC50 stands for the concentration that gives 50% inhibition. By TGI is commonly meant the concentration at which net growth stops. On to `CC(C)(C)c1cc(/C=C2/C(=O)Nc3cc(Cl)ccc32)c(O)c(/C=C2/C(=O)Nc3cc(Cl)ccc32)c1`, for which the CC50 turned out to be 97.7 µM in assay [1], 8.51 µM with Melanoma cell line [13] and 2950 nM in the assay on Breast cancer cell line. Moreover, the GI in the assay with CNS carcinoma cell amounted to 11.75 µM; in the assay on Colon carcinoma cell, 37.15 µM; with Melanoma cell line [7] it was 2.82 µM; with NSCLC, 3.63 µM. Moreover, in the assay on IGROV-1 [2], the outcome was inactive. For the same molecule, the outcome with IGROV-1 [3], with IGROV-1 [4], with IGROV-1 [6], in the assay on IGROV-1 [14], in the assay with IGROV-1 [15] and in the assay on IGROV-1 [16] was Active. In addition, the outcome in the assay on IGROV-1 [17], in the assay with IGROV-1 [18] and in the assay on IGROV-1 [19] was Active. In addition, the Activity in the assay with IGROV-1 [5] is given as 13.4%; in [9], 55.2%; in the assay on IGROV-1 [11] it was 11.9%. The 50% growth inhibitory concentration (GI50) in assay [8] worked out at 2450 nM; in [12], 3.02 µM. In addition, in the assay on IGROV-1 [10], the IC50 was found to be 6.06 µM. In the assay with Ovarian cancer cell line, this molecule came in with a TGI of 10 µM.
